Experimental data published in ChEMBL document CHEMBL1127669, “Conformationally constrained peptides and semipeptides derived from RGD as potent inhibitors of the platelet fibrinogen receptor and platelet aggregation” (J Med Chem, 1994).
Starred links: 1 amine or outer side, 2 acyl side, 3 side chain; linkers in the order of their positions; H or OH if unused. Positions of bridges follow the written chain, without caps; N, C: chain ends. Non-standard residues stand in square brackets, D forms with d. Residues, ends and D or L forms follow the SMILES beside them. X4 = O=C([C@@H](N[*:1])[C@@H](S[*:3])c1ccccc1)[*:2]; X1 = O=C([C@@H](N[*:1])[C@H](S[*:3])c1ccccc1)[*:2]; NMeR = CN[C@@H](CCCNC(=N)N)C(=O)O

organism: Canis familiaris; assay: Inhibition of platelet aggregation in canine platelet rich plasma induced by ADP; format: functional, Canis lupus familiaris; conditions: not given
How it was run: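 Citrated canine PRP aggregation read optically by light transmittance. Peptide stock was 12 mM in 0.2 M acetic acid. Final 200 µM peptide and 10 µM ADP, pH 7.7, after 5-min preincubation with peptide.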

IC50 [nM] | SMILES
4120 | CC(=O)N[C@@H]1CSSC(C)(C)[C@H](C(N)=O)NC(=O)C(CC(=O)O)NC(=O)CNC(=O)C(CCCN=C(N)N)NC1=O (single isomer, unassigned; 12)

same assay, conditions: Canis lupus familiaris, Plasma

IC50 [nM] | SMILES
26000 | CN1C(=O)c2ccccc2SSc2ccccc2NC(=O)[C@H](CC(=O)O)NC(=O)CNC(=O)[C@H]1CCCN=C(N)N
8080 | N=C(N)NCCC[C@@H]1NC(=O)c2ccccc2SSC[C@@H](C(N)=O)NC(=O)[C@H](CC(=O)O)NC(=O)CNC1=O (single isomer, unassigned)
40 | CC(=O)N[C@H]1CSS[C@H](c2ccccc2)[C@@H](C(=O)O)NC(=O)[C@H](CC(=O)O)NC(=O)CNC(=O)[C@H](CCCN=C(N)N)N(C)C1=O (Ac-C[NMeR]GD[X1]-OH; disulfide 1-5)
600 | CN1C(=O)c2ccccc2SSc2ccccc2NC(=O)[C@@H](CC(=O)O)NC(=O)CNC(=O)[C@@H]1CCCN=C(N)N
90 | CN1C(=O)c2ccccc2SSc2ccccc2NC(=O)[C@H](CC(=O)O)NC(=O)CNC(=O)[C@@H]1CCCN=C(N)N (single isomer, unassigned)
1200 | CC(=O)N[C@H]1CSSC(C)(C)[C@@H](C(N)=O)NC(=O)[C@H](CC(=O)O)NC(=O)CNC(=O)[C@H](CCCN=C(N)N)NC(=O)CN(C)C1=O (single isomer, unassigned)
137000 | CC(=O)N[C@H]1CSSC(C)(C)[C@@H](C(N)=O)NC(=O)[C@H](CC(=O)O)N(C)C(=O)CNC(=O)[C@H](CCCN=C(N)N)NC1=O (single isomer, unassigned)
24400 | CC(=O)N[C@@H]1CSSC(C)(C)[C@H](C(N)=O)NC(=O)[C@@H](CC(=O)O)NC(=O)CNC(=O)[C@@H](CCCN=C(N)N)N(C)C(=O)[C@@H]2CCCN2C1=O
11400 | CC(=O)N[C@H]1CSSC(C)(C)[C@@H](C(N)=O)NC(=O)[C@H](CC(=O)O)NC(=O)CNC(=O)[C@H](CCCN=C(N)N)NC(=O)CNC1=O (single isomer, unassigned) [listing 1 of 2 here]
170 | CC(=O)N[C@H]1CSSc2ccccc2NC(=O)[C@H](CC(=O)O)NC(=O)CNC(=O)[C@H](CCCN=C(N)N)N(C)C1=O (single isomer, unassigned)
16200 | CC(=O)N[C@H]1CSSC[C@@H](C(N)=O)NC(=O)[C@H](CC(=O)O)NC(=O)CNC(=O)[C@H](CCCN=C(N)N)NC1=O (single isomer, unassigned)
50 | CC(=O)N[C@H]1CSS[C@@H](c2ccccc2)[C@@H](C(N)=O)NC(=O)[C@H](CC(=O)O)NC(=O)CNC(=O)[C@H](CCCN=C(N)N)N(C)C1=O (Ac-C[NMeR]GD[X4]-NH2; disulfide 1-5)
9710 | CC(=O)N[C@H]1CSSc2ccccc2NC(=O)[C@H](CC(=O)O)NC(=O)CNC(=O)[C@H](CCCN=C(N)N)NC1=O (single isomer, unassigned)
900 | CCN1C(=O)[C@@H](NC(C)=O)CSSC(C)(C)[C@@H](C(N)=O)NC(=O)[C@H](CC(=O)O)NC(=O)CNC(=O)[C@@H]1CCCN=C(N)N (single isomer, unassigned)
23400 | CC(=O)N[C@H]1CSSC(C)(C)[C@@H](C(N)=O)NC(=O)[C@H](CC(=O)O)N(C)C(=O)CNC(=O)[C@H](CCCN=C(N)N)N(C)C1=O (single isomer, unassigned)

target: Integrin alpha-IIb/beta-3 (Homo sapiens, UniProt P05106+P08514); assay: Tested for inhibition of fibrinogen binding to purified GPIIb/IIIa isolated from human platelets and reconstituted in liposomes; conditions: not given
How it was run: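 Displacement of [¹²⁵I]fibrinogen from purified human platelet GPIIb/IIIa incorporated into phospholipid vesicles. Values without statistical limits come from a single determination.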

Chain of Integrin alpha-IIb/beta-3 (P05106 27-788 limits assumed): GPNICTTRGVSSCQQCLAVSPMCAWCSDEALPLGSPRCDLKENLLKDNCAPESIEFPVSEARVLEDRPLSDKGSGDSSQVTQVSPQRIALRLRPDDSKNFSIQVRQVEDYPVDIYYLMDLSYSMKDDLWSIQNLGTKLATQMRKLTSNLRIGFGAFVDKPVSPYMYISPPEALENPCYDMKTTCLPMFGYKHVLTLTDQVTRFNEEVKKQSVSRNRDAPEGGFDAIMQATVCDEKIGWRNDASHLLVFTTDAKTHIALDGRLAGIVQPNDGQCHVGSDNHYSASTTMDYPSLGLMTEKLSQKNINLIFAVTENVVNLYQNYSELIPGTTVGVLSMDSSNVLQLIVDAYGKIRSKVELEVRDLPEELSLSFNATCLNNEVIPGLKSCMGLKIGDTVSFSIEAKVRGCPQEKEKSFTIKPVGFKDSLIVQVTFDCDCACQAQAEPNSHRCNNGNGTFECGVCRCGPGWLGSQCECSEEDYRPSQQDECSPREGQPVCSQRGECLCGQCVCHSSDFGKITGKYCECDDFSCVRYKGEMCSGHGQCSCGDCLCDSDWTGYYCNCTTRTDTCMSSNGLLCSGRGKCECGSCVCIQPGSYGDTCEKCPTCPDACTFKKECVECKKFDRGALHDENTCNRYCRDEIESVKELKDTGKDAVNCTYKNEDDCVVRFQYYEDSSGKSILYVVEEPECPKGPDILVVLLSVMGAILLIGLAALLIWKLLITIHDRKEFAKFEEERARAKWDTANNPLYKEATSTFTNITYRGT
Chain of Integrin alpha-IIb/beta-3 (P08514 32-887 limits assumed): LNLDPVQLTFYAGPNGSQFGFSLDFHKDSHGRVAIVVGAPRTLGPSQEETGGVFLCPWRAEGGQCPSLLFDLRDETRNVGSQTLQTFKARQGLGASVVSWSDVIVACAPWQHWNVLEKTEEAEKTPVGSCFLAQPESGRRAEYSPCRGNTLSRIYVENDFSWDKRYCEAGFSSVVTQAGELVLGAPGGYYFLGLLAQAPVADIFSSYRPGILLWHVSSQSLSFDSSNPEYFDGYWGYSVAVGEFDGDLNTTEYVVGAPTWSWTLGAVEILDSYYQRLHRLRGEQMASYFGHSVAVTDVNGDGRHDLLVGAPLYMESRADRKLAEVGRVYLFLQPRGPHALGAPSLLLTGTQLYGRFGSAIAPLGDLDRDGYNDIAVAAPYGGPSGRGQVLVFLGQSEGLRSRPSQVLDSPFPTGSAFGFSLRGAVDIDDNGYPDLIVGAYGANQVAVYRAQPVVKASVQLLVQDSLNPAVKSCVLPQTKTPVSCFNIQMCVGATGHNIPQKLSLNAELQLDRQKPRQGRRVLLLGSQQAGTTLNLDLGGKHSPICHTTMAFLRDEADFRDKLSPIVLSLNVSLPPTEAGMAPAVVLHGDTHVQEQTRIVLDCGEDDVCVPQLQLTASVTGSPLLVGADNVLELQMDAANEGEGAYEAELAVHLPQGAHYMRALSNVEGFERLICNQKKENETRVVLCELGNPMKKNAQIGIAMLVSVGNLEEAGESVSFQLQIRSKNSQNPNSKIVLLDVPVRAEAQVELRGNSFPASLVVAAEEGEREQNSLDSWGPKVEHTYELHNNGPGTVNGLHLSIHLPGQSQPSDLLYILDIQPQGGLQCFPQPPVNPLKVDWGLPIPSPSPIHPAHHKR
Chain of Integrin alpha-IIb/beta-3 (P08514 891-1039 limits assumed): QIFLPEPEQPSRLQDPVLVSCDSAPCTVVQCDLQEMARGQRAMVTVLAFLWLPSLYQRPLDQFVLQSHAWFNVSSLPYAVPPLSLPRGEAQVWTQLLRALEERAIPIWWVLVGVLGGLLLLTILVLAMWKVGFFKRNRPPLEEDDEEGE

Ki [nM] | SMILES
610 | CC(=O)N[C@H]1CSSC(C)(C)[C@@H](C(N)=O)NC(=O)[C@H](CC(=O)O)NC(=O)CNC(=O)[C@H](CCCN=C(N)N)NC(=O)CNC1=O (single isomer, unassigned) [listing 2 of 2 here]
26 | CC(=O)N[C@H]1CSSc2ccccc2NC(=O)[C@H](CC(=O)O)NC(=O)CNC(=O)[C@H](CCCNC(=N)N)N(C)C1=O (single isomer, unassigned)
77 | CC(=O)N[C@H]1CSSC(C)(C)[C@@H](C(N)=O)NC(=O)[C@H](CC(=O)O)NC(=O)CNC(=O)[C@H](CCCNC(=N)N)NC(=O)CN(C)C1=O (single isomer, unassigned)
65 | CCN1C(=O)[C@H](NC(C)=O)CSSC(C)(C)[C@H](C(N)=O)NC(=O)[C@@H](CC(=O)O)NC(=O)CNC(=O)[C@H]1CCCNC(=N)N (single isomer, unassigned)
4200 | CC(=O)N[C@@H](CCCN=C(N)N)C(=O)NCC(=O)N[C@@H](CC(=O)O)C(N)=O
